Results taken from publication PMC8906099 (Current Research in Parasitology & Vector-borne Diseases, 2021).
Converted amounts (≈) assume the structure as drawn. Read-outs that look alike come from different tables or passages of the source.

Experiments:
infected C2C12 cells = experiment: Cytotoxicity in infected C2C12 cells after 72 h; type: cell-based, murine; conditions: 72 h
Procedure, shortened: (§1)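 C2C12 cells were infected with trypomastigotes (1:15) together with test compound (0.19–100 μM, 0.1% DMSO) for 72 h at 37 °C, 5% CO2. Host nuclei were counted by DAPI high-content imaging. Viability was the cell count relative to the DMSO-control mean. CC50 came from sigmoid fits. SI = CC50/IC50 against intracellular amastigotes of the same strain at 72 h.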

[1] = Cytotoxicity in infected C2C12 cells after 72 h; type: cell-based, murine; conditions: mouse
Procedure, shortened: as §1

[2] = system: amastigotes of T. cruzi CA-I/72 strain; experiment: Trypanocidal activity against intracellular amastigotes in C2C12 cells; type: cell-based; conditions: Trypanosoma cruzi, C2C12, 72 h, read-out: IC50 ± SD, amastigotes
Procedure, shortened: (§2)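 Trypomastigotes from C2C12 co-culture (DMEM, 10% FBS, 25 mM HEPES, pH 7.2) were seeded with C2C12 cells at a 1:15 infection rate. Test compound (0.19–100 μM, 2-fold, 0.1% DMSO) was added at the start. After 72 h at 37 °C, 5% CO2, cells were stained with DAPI 2 h and imaged confocally. Amastigote and host nuclei were told apart by size. IC50 came from sigmoid fits of the infection ratio normalised to controls. Mean ± SD, three experiments in triplicate.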

[3] = system: amastigotes of T. cruzi Brazil strain; experiment: as above; type: cell-based; conditions: Trypanosoma cruzi, C2C12, 72 h, read-out: IC50 ± SD, amastigotes
Procedure, shortened: as §2

[4] = system: amastigotes of T. cruzi Sylvio X10/7 strain; experiment: as above; type: cell-based, Trypanosoma cruzi; conditions: Trypanosoma cruzi, C2C12, 72 h, read-out: IC50 ± SD, amastigotes, Sylvio X10/7 strain, 72 h incubation
Procedure, shortened: as §2

non-infected C2C12 cells = experiment: Cytotoxicity in non-infected cells; type: cell-based, murine; conditions: non-infected C2C12 CC50 / IC50 amastigotes CA-I/72 strain, 72 h
Procedure, shortened: (§3)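 Non-infected C2C12 cells (5 × 10^4 per well) were plated for 24 h. Test compound (0.19–100 μM, 2-fold, 0.1% DMSO) was then added for 72 h at 37 °C. Controls were untreated, DMSO 0.4% and Triton 15%. After a PBS wash, MTT (2 mg/ml) was added for 4 h, and absorbance was read at 450 nm (reference 620 nm). CC50 came from sigmoid fits. SI = CC50/IC50 against CA-I/72 amastigotes at 72 h.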

[5] = Cytotoxicity in non-infected cells; type: cell-based, murine; conditions: mouse, non-infected C2C12 cells
Procedure, shortened: as §3

Trichomonas vaginalis = conditions: ref Carapina da Silva et al., 2019, cited from earlier work
[6] = system: amastigotes of T. cruzi Sylvio X10/4 strain; experiment: Trypanocidal activity against intracellular amastigotes in C2C12 cells; type: cell-based; conditions: Trypanosoma cruzi, C2C12, 72 h, read-out: IC50 ± SD, amastigotes
Procedure, shortened: as §2

[7] = system: trypomastigotes of T. cruzi (Sylvio X10/4 strain); experiment: Trypanocidal activity against trypomastigotes; type: cell-based; conditions: Trypanosoma cruzi, 72 h, read-out: IC50 ± SD, trypomastigotes
Procedure, shortened: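 Sylvio X10/4 trypomastigotes were taken from amastigote culture supernatant and seeded at 1 × 10^6 per well. Test compound was added at 0.19–100 μM (0.1% DMSO), with benznidazole (0.019–10 μM) and DMSO controls. Incubation was 72 h at 37 °C, 5% CO2. Viability was read with resazurin (40 μM in PBS), fluorescence 530/630 nm. IC50 came from sigmoid dose–response fits.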

[8] = system: C2C12 cells infected with intracellular amastigotes of T. cruzi (CA-I/72 strain); experiment: Time-course cytotoxicity in infected C2C12 cells; type: cell-based, murine; conditions: infected C2C12 vs amastigotes CA-I/72, time-course
Procedure, shortened: (§4)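 This uses the CA-I/72 time-course infection format: a 48 h pre-infection of C2C12 cells, then test compound at 0.19–100 μM for 8, 12, 24 or 48 h, with DAPI imaging. Host viability was the total host cell count divided by the mean count of 0.1% DMSO controls. CC50 came from sigmoid fits. SI = CC50/IC50 against amastigotes at the matching time.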

[9] = Time-course cytotoxicity in infected C2C12 cells; type: cell-based, murine; conditions: mouse
Procedure, shortened: as §4

[10] = system: several Streptococcus species; conditions: ref Vieira et al., 2018; cited from earlier work
[11] = system: non-infected LLC-MK2 cells; experiment: Cytotoxicity in non-infected cells; type: cell-based, monkey; conditions: non-infected LLC-MK2 CC50 / IC50 amastigotes CA-I/72 strain, 72 h
Procedure, shortened: (§5)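 LLC-MK2 monkey kidney cells, grown in RPMI with 10% FBS at 37 °C and 5% CO2, were plated and after 24 h exposed to test compound (0.19–100 μM, 2-fold dilutions, 0.1% DMSO) for 72 h at 37 °C. Controls were untreated cells, 0.4% DMSO and 15% Triton. After a PBS wash, MTT (2 mg/ml) was added for 4 h, and absorbance read at 450/620 nm. SI is CC50 divided by the 72 h CA-I/72 intracellular amastigote IC50.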

[12] = Cytotoxicity in non-infected cells; type: cell-based, monkey; conditions: monkey, non-infected LLC-MK2 cells
Procedure, shortened: as §5

[13] = system: intracellular amastigotes of T. cruzi CA-I/72 strain; experiment: Time-course study against intracellular amastigotes; type: cell-based; conditions: Trypanosoma cruzi
Procedure, shortened: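 CA-I/72 trypomastigotes were incubated with C2C12 cells for 48 h to form intracellular amastigotes. Test compound was then added (0.19–100 μM, 2-fold, 0.1% DMSO), with benznidazole and DMSO controls. Incubation ran 8, 12, 24 or 48 h at 37 °C, 5% CO2. Growth inhibition was read by DAPI high-content imaging. IC50 came from sigmoid fits of the normalised infection ratio. Time trend was tested by linear regression and ANOVA.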

P. falciparum = conditions: ref Aher et al., 2011, cited from earlier work
female BALB/c mice = experiment: Acute oral toxicity test in mice; type: in vivo; conditions: for DA/TA (dead animals/total animals) / Mortality / Signs of toxicity: 14 days
Procedure, shortened: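 Six-week-old female BALB/c mice (25–30 g), five per group. Single oral dose of 300 or 1,000 mg/kg test compound in Tween 80/ethanol/water (7:3:90), with a vehicle group. Clinical signs (ataxia, tremor, salivation, ptosis, seizures and others) watched continuously for 1 h, periodically over 24 h, then daily to day 14. Mortality recorded.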

[14] = infected C2C12, Sylvio X10/4 strain
[15] = infected C2C12, Sylvio X10/7 strain
[16] = C2C12 cells infected with T. cruzi Brazil strain
[17] = C2C12 cells infected with T. cruzi CA-I/72 strain
[18] = C2C12 cells infected with T. cruzi Sylvio X10/4 strain
[19] = C2C12 cells infected with T. cruzi Sylvio X10/7 strain

SMILES: O=C(/C=C/c1ccccc1)/C=C/c1ccccc1 [DBA 1, (1E,4E)-1,5-diphenylpenta-1,4-dien-3-one]
- SI (CC50/IC50) (infected C2C12 cells; infected C2C12, Brazil strain): 0.35
- SI (CC50/IC50) (infected C2C12 cells; infected C2C12, CA-I/72 strain): 1.22
- SI (CC50/IC50) (infected C2C12 cells; [14]): 0.11
- SI (CC50/IC50) (infected C2C12 cells; [15]): 0.28
- CC50 at 72 h [1, 16]: 7.32 ± 0.41 µM
- CC50 at 72 h [1, 17]: 5.74 ± 1.95 µM
- CC50 at 72 h [1, 18]: 3.8 ± 0.24 µM
- CC50 at 72 h [1, 19]: 3.29 ± 1 µM
- IC50 [2]: 4.67 ± 1.96 µM
- IC50 [3]: 21.1 ± 2.51 µM
- IC50 [4]: 11.7 ± 0.81 µM
- SI (CC50/IC50) (non-infected C2C12 cells): 8.59
- CC50 at 72 h [5]: 40.1 ± 1.25 µM
- reduction in the parasitic viability (Trichomonas vaginalis; after 24 h incubation): 98.8%
- IC50 (Trichomonas vaginalis): 50 µM
- IC50 [6]: 34 ± 2.92 µM
- IC50 [7]: 41.2 ± 2.25 µM
- SI (CC50/IC50) ([8]; 12 h): 0.02
- SI (CC50/IC50) ([8]; 24 h): 0.007
- SI (CC50/IC50) ([8]; 48 h): 0.002
- CC50 at 8 h [9]: 12.2 ± 1.15 µM
- CC50 at 12 h [9]: 2 ± 0.42 µM
- CC50 at 24 h [9]: 0.28 ± 0.04 µM
- CC50 at 48 h [9]: 0.03 ± 0.02 µM
- MIC [10]: 100 mg/L (≈ 427 µM)
- SI (CC50/IC50) [11]: 3.54
- CC50 at 72 h [12]: 16.6 ± 0.61 µM
- IC50 ([13]; 8 h, read-out: IC50 ± SD): > 100 µM
- IC50 ([13]; 12 h, read-out: IC50 ± SD): 76.8 ± 1.39 µM
- IC50 ([13]; 24 h, read-out: IC50 ± SD): 37.5 ± 1.01 µM
- IC50 ([13]; 48 h, read-out: IC50 ± SD): 14.6 ± 1.1 µM

SMILES: COc1ccc(/C=C/C(=O)/C=C/c2ccc(OC)c(OC)c2)cc1OC [DBA 3, (1E,4E)-1,5-bis-(3,4-dimethoxyphenyl)penta-1,4-dien-3-one]
- IC50 (P. falciparum; chloroquine-resistant strain): 1.69 µM
- IC50 (P. falciparum; chloroquine-sensitive strain): 1.97 µM
- SI (CC50/IC50) (infected C2C12 cells; infected C2C12, Brazil strain): 0.43
- SI (CC50/IC50) (infected C2C12 cells; infected C2C12, CA-I/72 strain): 1.07
- SI (CC50/IC50) (infected C2C12 cells; [14]): 0.13
- SI (CC50/IC50) (infected C2C12 cells; [15]): 0.23
- CC50 at 72 h [1, 16]: 1.73 ± 0.05 µM
- CC50 at 72 h [1, 17]: 1.62 ± 0.22 µM
- CC50 at 72 h [1, 18]: 1.25 ± 0.02 µM
- CC50 at 72 h [1, 19]: 1.15 ± 0.29 µM
- IC50 [2]: 1.51 ± 0.42 µM
- IC50 [3]: 3.91 ± 0.25 µM
- Acute toxicity (general signs of toxicity or mortality) (female BALB/c mice; oral doses 300 and 1,000 mg/kg, 14-day period): no toxic effects
- DA/TA (dead animals/total animals) (female BALB/c mice; single oral dose 300 mg/kg): 0/5
- Mortality (female BALB/c mice; single oral dose 300 mg/kg): 0%
- Signs of toxicity (female BALB/c mice; single oral dose 300 mg/kg): None
- DA/TA (dead animals/total animals) (female BALB/c mice; single oral dose 1,000 mg/kg): 0/5
- Mortality (female BALB/c mice; single oral dose 1,000 mg/kg): 0%
- Signs of toxicity (female BALB/c mice; single oral dose 1,000 mg/kg): None
- IC50 [4]: 4.87 ± 0.05 µM
- SI (CC50/IC50) (non-infected C2C12 cells): > 10
- SI (CC50/IC50) (non-infected C2C12 cells; listed as 3): 13.78
- CC50 at 72 h [5]: 20.8 ± 0.67 µM
- IC50 [6]: 9.63 ± 1.58 µM
- IC50 [7]: 11.5 ± 1.36 µM
- SI (CC50/IC50) ([8]; 12 h): 0.04
- SI (CC50/IC50) ([8]; 24 h): 0.003
- SI (CC50/IC50) ([8]; 48 h): 0.05
- CC50 at 8 h [9]: 29.8 ± 1.32 µM
- CC50 at 12 h [9]: 2.79 ± 0.3 µM
- CC50 at 24 h [9]: 0.21 ± 0.13 µM
- CC50 at 48 h [9]: 0.22 ± 0.17 µM
- SI (CC50/IC50) [11]: 7.62
- CC50 at 72 h [12]: 11.5 ± 0.34 µM
- IC50 ([13]; 8 h, read-out: IC50 ± SD): > 100 µM
- IC50 ([13]; 12 h, read-out: IC50 ± SD): 63.3 ± 3.87 µM
- IC50 ([13]; 24 h, read-out: IC50 ± SD): 62.1 ± 1.52 µM
- IC50 ([13]; 48 h, read-out: IC50 ± SD): 3.72 ± 0.56 µM

SMILES: O=C(/C=C/c1ccc(Cl)cc1)/C=C/c1ccc(Cl)cc1 [DBA 5, (1E,4E)-1,5-bis-(4-chlorophenyl)penta-1,4-dien-3-one]
- SI (CC50/IC50) (infected C2C12 cells; infected C2C12, CA-I/72 strain): 0.45
- SI (CC50/IC50) (infected C2C12 cells; [14]): 0.20
- SI (CC50/IC50) (infected C2C12 cells; [15]): 0.16
- CC50 at 72 h [1, 16]: 12.4 ± 2.29 µM
- CC50 at 72 h [1, 17]: 15.5 ± 1.25 µM
- CC50 at 72 h [1, 18]: 11.8 ± 7.74 µM
- CC50 at 72 h [1, 19]: 4.06 ± 2.31 µM
- IC50 [2]: 33.6 ± 1.39 µM
- IC50 [3]: 6.37 ± 0.03 µM
- IC50 [4]: 25.3 ± 1.34 µM
- SI (CC50/IC50) (non-infected C2C12 cells): 1.13
- CC50 at 72 h [5]: 38.3 ± 1.69 µM
- IC50 [6]: 56.9 ± 1.86 µM
- IC50 [7]: 73.7 ± 2.08 µM
- CC50 at 8 h [9]: 93.29 ± 0.42 µM
- CC50 at 12 h [9]: 10.6 ± 1.26 µM
- CC50 at 24 h [9]: 0.3 ± 0.02 µM
- CC50 at 48 h [9]: 0.2 ± 0.01 µM
- MIC [10]: 100 mg/L (≈ 330 µM)
- SI (CC50/IC50) [11]: 1.13
- CC50 at 72 h [12]: 38.1 ± 1.81 µM
- IC50 ([13]; 8 h, read-out: IC50 ± SD): > 100 µM
- IC50 ([13]; 12 h, read-out: IC50 ± SD): > 100 µM
- IC50 ([13]; 24 h, read-out: IC50 ± SD): > 100 µM
- IC50 ([13]; 48 h, read-out: IC50 ± SD): > 100 µM
- IC50 ([13]; read-out: IC50 over the incubation times evaluated): > 100 µM
